From PubChem BioAssay
Hits are enriched below; roughly 2.4% of the tested compounds scored in any of these assays.
m5-HT2A agonist: mouse HTR2A agonism via beta-arrestin recruitment. hit rate 0.66% among 360,000. CHO-K1 mHTR2A beta-arrestin complementation, luminescence; percent of 30 µM serotonin response. activation, % at 7.6 µM;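 active means activation above a run cutoff, the mean activation of all tested compounds plus 3 SD, cut at about 14% in these data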;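 further: 0% = plate median of compound wells and 100% = 30 µM serotonin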
Target sequence (P35363 whole entry, looked up): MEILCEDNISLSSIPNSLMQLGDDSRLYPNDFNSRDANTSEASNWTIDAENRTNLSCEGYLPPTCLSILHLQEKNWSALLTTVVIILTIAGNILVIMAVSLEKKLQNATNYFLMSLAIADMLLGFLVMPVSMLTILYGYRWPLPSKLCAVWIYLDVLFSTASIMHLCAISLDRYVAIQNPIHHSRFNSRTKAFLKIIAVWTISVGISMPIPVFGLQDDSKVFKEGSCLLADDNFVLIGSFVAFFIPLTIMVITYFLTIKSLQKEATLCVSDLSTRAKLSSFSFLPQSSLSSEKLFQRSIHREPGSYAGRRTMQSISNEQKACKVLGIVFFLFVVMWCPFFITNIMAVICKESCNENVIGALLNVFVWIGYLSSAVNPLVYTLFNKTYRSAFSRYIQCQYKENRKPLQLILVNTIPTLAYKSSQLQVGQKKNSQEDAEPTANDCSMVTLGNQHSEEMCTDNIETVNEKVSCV
Ins promoter up: MIN6 insulin promoter up-regulation; MIN6 insulin promoter-GFP reporter, high-content imaging; hits give high values; z-score at 5 µM; hit rate 0.3% among 190,000;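 active means z-score above 3 at 5 µM with at least 500 cells counted in the well; inconclusive means wells under 500 cells, flagged as cytotoxic or low count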
SR-BI DiI-HDL act: activators of SR-BI mediated HDL lipid uptake. hit rate 0.096% among 320,000. activation, % at 12.5 µM. CHO ldlA[mSR-BI] cells, DiI-HDL uptake fluorescence, 3 h; 100 = double the neutral-control signal;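 active means mean replicate activation of at least 60% and every replicate at or above 60%; inconclusive means mean or all-replicate condition met, but not both; inactive means mean below 60% and not all replicates reaching 60%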;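 further: 0% = median plate neutral-control signal and 100% = twice that signal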
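System: CHO ldlA[mSR-BI] cells / Medium: HEPES-buffered (25 mM, pH 7.4) F12 plus 0.5% BSA / Probe or stimulus: labelled HDL, 10 µg/mL / Doses: single compound concentration, delivered by pin transfer / Schedule: 3 h, 37 °C / Measured by: DiI fluorescence, bottom read / Measure: cell-associated DiI fluorescence as measure of HDL uptake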
beta cell repl: induces beta-cell replication in MIN6 cells; MIN6 cells proliferation, ATPlite luminescence, 48 h; cells starved in 0.2% serum; 100% = growth in 10% serum; proliferation, % at 10 µM; hit rate 0.29% among 330,000; AID 2380;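 active means compounds whose signal lies at least 3.5 SD above the mean of all wells on their plate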;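 further: 0% = DMSO-treated cells in low-serum medium and 100% = 10% serum control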
Calb FLC: C. albicans growth modulation with fluconazole. C. albicans CaCi-2 + fluconazole, Alamar Blue growth, 48 h. growth inhibition, % (no concentration beside the values). hit rate 0.57% among 300,000. AID 1979;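 active means growth inhibition above about 58% in most replicates, limit read from the data, passing the limit was not always enough; inconclusive means exactly half the replicates above a set limit; inactive means most replicates below a set limit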;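 further: all wells also contain fluconazole at 8 µg/ml as a sub-toxic cotreatment; 0% = median of DMSO wells and 100% = median of geldanamycin control wells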
SR-BI HDL uptake: blocks mouse SR-BI lipid uptake from DiI-HDL; ldlA[mSR-BI] CHO cells, DiI-HDL uptake fluorescence, 3 h; AID 488896; Q61009; hit rate 0.96% among 320,000; inhibition, % at 12.5 µM;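 active means mean replicate inhibition of at least 70% and a set share of replicates each scoring 70 or more; inconclusive means meets just one of the two criteria; inactive means fails both criteria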;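 further: 0% = median of neutral control wells and 100% = median of positive control wells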
An asterisk follows results filed as active; ? = inconclusive; / = no result given.

SMILES	m5-HT2A agonist	Ins promoter up	SR-BI DiI-HDL act	beta cell repl	Calb FLC	SR-BI HDL uptake
O=C(N/N=C/c1cc(Cl)ccc1O)c1ccncc1	-14	0.68	-115	-2	-42	115*
O=C(/C=C/c1ccccc1)NC(=S)Nc1ccc(N2CCOCC2)c(Cl)c1	0	-0.92	-15	0	111*	15
CN(c1cccc(NC(=O)COc2ccc(Cl)cc2Cl)c1)S(C)(=O)=O	2	/	3	0	0	-3
O=C(NC(=S)NNC(=O)c1ccccc1O)c1ccco1	11	0.8	-110	/	41	110*
Oc1ccc(N2CCN(C(=S)NCCc3ccccc3)CC2)cc1	-3	-0.13	-45	-7	106*	45
C#CCOCCOCCOCCNc1nc(N2CCN(C(=O)[C@H](CCC(=O)O)n3cc([C@@H](N)[C@H](C)CC)nn3)CC2)nc(N2CCN(C(=O)[C@H](CCCCN)n3cc([C@@H](N)CC(N)=O)nn3)CC2)n1	-2	/	-12	-2	/	12
COc1ccc(NC(=O)N(C)C[C@H]2Oc3c(NC(=O)Nc4ccc(C(F)(F)F)cc4)cccc3C(=O)N([C@H](C)CO)C[C@@H]2C)cc1	23*	/	-2	-6	/	2
CCOC(=O)C(=NC1CCCCC1)NNc1cccc(C(F)(F)F)c1	2	0.52	-35	0	57*	35
CN1CCN(C(c2ccc(Br)cc2)c2cc(Cl)c3cccnc3c2O)CC1 (configuration not stated)	-32	/	-3	-4	90*	3
CC(C)=CCc1c2c(c(O)c3c(=O)c4c(oc13)-c1cc(O)c(O)cc1OC4C=C(C)C)C=CC(C)(C)O2 (configuration not stated)	/	/	/	-6	89*	/
Cc1noc(C)c1CS(=O)(=O)c1ccc(Br)cc1	1	3.2*	60	1	2	-60
CC(=O)OC(C(=O)NCc1ccc(F)cc1)c1ccccn1 (configuration not stated)	3	3.9*	/	3	-4	/
Cc1cn([C@H]2C[C@H](O)[C@@H](CCC(=O)NC(c3ccccc3)c3ccccc3)O2)c(=O)[nH]c1=O	1	/	2	/	/	-2
CCOc1ccc(CNC(=O)CCCc2cn(C)c3ccccc23)cc1	5	/	-85	-1	4	85*
Clc1ccc2oc(-c3ccccn3)nc2c1	6	3*	-1	-2	1	1
COc1cc(Cn2nnc3ccccc32)cc(Br)c1O	-4	/	35	-3	39	-35
COc1cccc(-c2sc3ccc(OC)cc3c2-c2cnc(N3CCOCC3)nc2)c1	-6	/	/	/	/	/
CN(C(=O)C(C)(C)C)c1ccc(OCC(=O)N2CCc3ccccc3C2)cc1	-4	/	-95	0	-6	95*
CN(CC(=O)Nc1ccc(F)cc1[N+](=O)[O-])C1CCS(=O)(=O)C1 (configuration not stated)	-5	/	13	-4	/	-13
Cc1ccc(Nc2nc3ccccc3nc2Nc2c(C)n(C)n(-c3ccccc3)c2=O)cc1	-2	?	-92	-4	-5	92*
O=S(=O)(NCC(c1ccc2c(c1)OCO2)N1CCOCC1)c1ccccc1 (configuration not stated)	7	/	347*	-1	3	-347
NCCCC[C@@H](C(=O)N1CCNCC1)n1cc([C@@H](N)CC(N)=O)nn1	1	/	22	-1	/	-22
Nc1cc(=O)[nH]c(SCC(=O)NC2CCCCCCC2)n1	2	/	6	6	/	-6
CCOC(=O)c1sc2nc(N3CCOCC3)c3c(c2c1N)CCCC3	-1	0.56	-74	0	-5	74*
O=C(CCC(=O)NNC(=O)c1ccc([N+](=O)[O-])cc1)NCc1ccccc1	-3	0.09	-18	1	-14	18
SMILES	m5-HT2A agonist	Ins promoter up	SR-BI DiI-HDL act	beta cell repl	Calb FLC	SR-BI HDL uptake
O=C(NNC(=O)c1cc(-c2ccccc2)nc2ccccc12)c1csc(N2CCOCC2)n1	-9	/	-34	-2	48	34
O=C(NCc1ccccc1)C(c1ccccc1)n1c(C2CC2)nc2ccccc21 (configuration not stated)	-5	/	/	/	/	/
Cc1cccc(C(=O)NNC2=C(C(=O)C(F)(F)F)CCC2)c1O	-7	0.26	/	-7	105*	/
COc1ccc(CN2CCN(C(=O)c3ccc(S(=O)(=O)N4CCCCCC4)cc3)CC2)cc1F	0	/	-49	-4	/	49
COc1ccc(-c2n[nH]c(C)c2-c2ccc(Cl)cc2)c(O)c1	7	0.1	-46	-3	-3	46
COc1cc(-c2ccc3oc(-c4ccsc4)cc(=O)c3c2)cc(OC)c1OC	2	/	-73	-6	/	73*
Cc1ccccc1S(=O)(=O)N1C[C@H]2[C@H]3C(=O)N(c4ccccc4)C(=O)[C@H]3CC(=O)[C@H]2[C@@H]1c1ccc(Cl)cc1	2	/	/	/	/	/
C=CCn1c(N)nc2ccccc21	2	0.16	22	1	82*	-22
O=C(NNC(=O)c1ccccc1OCc1ccccc1)c1ccccc1O	6	/	-114	-6	-3	114*
Cc1csc(=O)n1CC(=O)OCC(=O)NNC(=O)c1ccccc1	-3	/	2	-2	13	-2
COc1ccc(NC(=O)c2cccc3c2C(=O)c2ccc(-c4ccc(F)cc4OCc4ccccc4)cc2S3(=O)=O)cc1	-8	/	-62	-6	/	62
CCOc1ccc(CCNC(=O)c2nnn(CC(=O)Nc3ccc(OC)c(OC)c3)c2N)cc1OCC	-1	/	-72	5	-23	72*
COC(=O)C1CCN(Cc2c(C(=O)N3C[C@@H](C)O[C@@H](C)C3)nc3ccc(Cl)cn23)CC1	-5	/	13	1	87*	-13
O=C(NC(=S)NNC(=O)c1cc2ccccc2cc1O)c1ccco1	6	-2.8	-146	-3	83*	146*
CC(=O)Nc1ccc(NC(=O)c2cccc(-c3cc4ccccc4oc3=O)c2)cc1	2	-0.19	-33	-2	28	33
O=C(Nc1nonc1NC(=O)c1cccs1)c1cccs1	0	0.2	12	-7	85*	-12
COc1ccc(CNC(=O)Cc2ccc(OC)c(S(=O)(=O)N3CCOCC3)c2)cc1	1	0.04	-10	1	-1	10
CCCN1CCc2c(sc(NC(=O)CCS(=O)(=O)c3ccccc3)c2C(=O)OC)C1	-6	/	-3	-8	17	3
COc1ccc(NC(=O)c2cc(-c3ccccc3)nc3c2cnn3C(C)C)cc1	0	/	-82	-2	/	82*
O=C(NNC(=S)NC(=O)C12CC3CC(CC(C3)C1)C2)c1ccncc1	-15	-0.27	2	-2	103*	-2
